Results taken from ChEMBL document CHEMBL5724801, “EUbOPEN Chemogenomics Library - Multiplex” (2024).
Several values for one entry are separate records, joined by “and”; a condition that tells them apart may be missing. Equal values may be shown once.

Test system: HEK-293T
Assay: Multiplex assay against HEK293T
Assay type: toxicity, cell-based
Details: human
Outline: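 Compound was added to live cells that had been stained at seeding with Hoechst33342, BioTracker Green Microtubule Cytoskeleton Dye, MitoTracker Red and Annexin V Alexa Fluor 680, and imaging followed on a CQ1 microscope at 37°C and 5% CO2. CellPathfinder machine-learning gating divided cells into Hoechst high-intensity objects or normal cells, normal cells into healthy, pyknosed or fragmented nuclei, and pyknosed cells into mitotic or apoptotic. Tubulin, mitochondrial-mass and membrane-permeability phenotypes are per cents of healthy-nucleus cells.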

[1] = 12 h, 1 µM, compound concentration 1 uM
[2] = 12 h, 10 µM, compound concentration 10 uM
[3] = 24 h, 1 µM, compound concentration 1 uM
[4] = 24 h, 10 µM, compound concentration 10 uM
[5] = 48 h, 1 µM, compound concentration 1 uM
[6] = 48 h, 10 µM, compound concentration 10 uM

## Cc1cc(C)c(NC(=O)C2CC3CCC2C3)c(C)c1 (stereo not drawn)
[1]
  Population Apoptotic (%): 10.42% and 11.4%
  Population Fragmented Nuclei (%): 4.2% and 7.23%
  Population Healthy Nuclei (%): 55.46% and 24.1%
  Population Hoechst High Intensity Objects (%): 0.83% and 0%
  Population Membrane Permeable-Phenotype (%): 0.51% and 2.5%
  Population Mitochondria Different-Phenotype (%): 38.89% and 22.5%
  Population Mitotic Cells (%): 89.58% and 88.6%
  Population Normal (%): 99.17% and 100%
  Population Pyknosed Nuclei (%): 40.34% and 68.67%
  Total Cell Count: 360 and 166
[2]
  Population Apoptotic (%): 15.2%
  Population Fragmented Nuclei (%): 3.72% and 4.14%
  Population Healthy Nuclei (%): 44.63% and 21.89%
  Population Hoechst High Intensity Objects (%): 0.82% and 0%
  Population Membrane Permeable-Phenotype (%): 0.93% and 2.7%
  Population Mitochondria Different-Phenotype (%): 32.41% and 16.22%
  Population Mitotic Cells (%): 84.8%
  Population Normal (%): 99.18% and 100%
  Population Pyknosed Nuclei (%): 51.65% and 73.96%
  Total Cell Count: 244 and 169
[3]
  Population Apoptotic (%): 14.08% and 10%
  Population Fragmented Nuclei (%): 1.7% and 6.43%
  Population Healthy Nuclei (%): 74.19% and 29.24%
  Population Hoechst High Intensity Objects (%): 0%
  Population Membrane Permeable-Phenotype (%): 1.6% and 0%
  Population Mitotic Cells (%): 85.92% and 90%
  Population Normal (%): 100%
  Population Pyknosed Nuclei (%): 24.11% and 64.33%
  Population Tubulin-Different-Phenotype (%): 17.39% and 0%
[4]
  Population Apoptotic (%): 17.76% and 15.52%
  Population Fragmented Nuclei (%): 1.69% and 2.58%
  Population Healthy Nuclei (%): 72.53% and 37.63%
  Population Hoechst High Intensity Objects (%): 0%
  Population Membrane Permeable-Phenotype (%): 0.33% and 1.37%
  Population Mitochondria Different-Phenotype (%): 17.61% and 20.55%
  Population Mitotic Cells (%): 82.24% and 84.48%
  Population Normal (%): 100%
  Population Pyknosed Nuclei (%): 25.78% and 59.79%
  Population Tubulin-Different-Phenotype (%): 14.95% and 10.96%
  Total Cell Count: 415 and 194
[5]
  Population Apoptotic (%): 8.16% and 13.89%
  Population Fragmented Nuclei (%): 2.91% and 1.03%
  Population Healthy Nuclei (%): 86.66% and 62.05%
  Population Hoechst High Intensity Objects (%): 0% and 1.52%
  Population Membrane Permeable-Phenotype (%): 4.67% and 2.48%
  Population Mitochondria Different-Phenotype (%): 12.37% and 24.79%
  Population Mitotic Cells (%): 91.84% and 86.11%
  Population Normal (%): 100% and 98.48%
[6]
  Population Apoptotic (%): 9.24% and 23.08%
  Population Fragmented Nuclei (%): 2.94% and 2.43%
  Population Healthy Nuclei (%): 84.08% and 71.26%
  Population Hoechst High Intensity Objects (%): 0%
  Population Membrane Permeable-Phenotype (%): 4.15% and 3.98%
  Population Mitochondria Different-Phenotype (%): 20.62% and 28.98%
  Population Mitotic Cells (%): 90.76% and 76.92%
  Population Normal (%): 100%
  Population Pyknosed Nuclei (%): 12.98% and 26.32%

## O=C1CSC(=O)N1C(CCc1ccncc1)COc1ccc(-c2cccc([N+](=O)[O-])c2)cc1 (stereo not drawn)
[1]
  Population Apoptotic (%): 18.32% and 7.02%
  Population Fragmented Nuclei (%): 3.08% and 7.35%
  Population Hoechst High Intensity Objects (%): 0.76% and 0%
  Population Membrane Permeable-Phenotype (%): 2.48% and 0%
  Population Mitochondria Different-Phenotype (%): 25.62% and 16.67%
  Population Mitotic Cells (%): 81.68% and 92.98%
  Population Normal (%): 99.24% and 100%
  Population Pyknosed Nuclei (%): 50.38% and 83.82%
  Total Cell Count: 262 and 136
[2]
  Population Apoptotic (%): 45.8% and 41.28%
  Population Fragmented Nuclei (%): 3.51% and 3.1%
  Population Healthy Nuclei (%): 19.88% and 12.4%
  Population Hoechst High Intensity Objects (%): 0.58% and 0%
  Population Membrane Permeable-Phenotype (%): 0%
  Population Mitochondria Different-Phenotype (%): 32.35% and 18.75%
  Population Mitotic Cells (%): 54.2% and 58.72%
  Population Normal (%): 99.42% and 100%
  Population Pyknosed Nuclei (%): 76.61% and 84.5%
  Population Tubulin-Different-Phenotype (%): 70.59% and 62.5%
  Total Cell Count: 172 and 129
[3]
  Population Apoptotic (%): 27.34% and 23.23%
  Population Fragmented Nuclei (%): 4.44% and 4.69%
  Population Hoechst High Intensity Objects (%): 0.52% and 0%
  Population Membrane Permeable-Phenotype (%): 0.42% and 0%
  Population Mitochondria Different-Phenotype (%): 35.71% and 17.39%
  Population Mitotic Cells (%): 72.66% and 76.77%
  Population Normal (%): 99.48% and 100%
  Population Pyknosed Nuclei (%): 33.42% and 77.34%
[4]
  Population Apoptotic (%): 78.62% and 78.15%
  Population Fragmented Nuclei (%): 2.66% and 5.11%
  Population Healthy Nuclei (%): 20.21% and 8.03%
  Population Hoechst High Intensity Objects (%): 1.05% and 0.72%
  Population Membrane Permeable-Phenotype (%): 0%
  Population Mitochondria Different-Phenotype (%): 81.58% and 63.64%
  Population Mitotic Cells (%): 21.38% and 21.85%
  Population Normal (%): 98.95% and 99.28%
  Population Pyknosed Nuclei (%): 77.13% and 86.86%
  Population Tubulin-Different-Phenotype (%): 100% and 45.45%
  Total Cell Count: 190 and 138
[5]
  Population Apoptotic (%): 14.91% and 17.91%
  Population Fragmented Nuclei (%): 2.27% and 5.07%
  Population Healthy Nuclei (%): 82.51% and 46.38%
  Population Hoechst High Intensity Objects (%): 0%
  Population Membrane Permeable-Phenotype (%): 2.59% and 1.56%
  Population Mitochondria Different-Phenotype (%): 37.38% and 28.12%
  Population Mitotic Cells (%): 85.09% and 82.09%
  Population Normal (%): 100%
[6]
  Population Apoptotic (%): 71.68% and 69.07%
  Population Fragmented Nuclei (%): 2.88% and 7.56%
  Population Hoechst High Intensity Objects (%): 1.89% and 0%
  Population Membrane Permeable-Phenotype (%): 3.37% and 0%
  Population Mitochondria Different-Phenotype (%): 95.51% and 84.62%
  Population Mitotic Cells (%): 28.32% and 30.93%
  Population Normal (%): 98.11% and 100%
  Population Pyknosed Nuclei (%): 54.33% and 81.51%
  Population Tubulin-Different-Phenotype (%): 84.27% and 69.23%
  Total Cell Count: 212 and 119

## Cn1ncnc1COc1nn2c(-c3cc(F)ccc3F)nnc2cc1C(C)(C)C
[1]
  Population Apoptotic (%): 8.93% and 7.56%
  Population Fragmented Nuclei (%): 2.83% and 4.35%
  Population Hoechst High Intensity Objects (%): 0%
  Population Mitochondria Different-Phenotype (%): 29.79% and 46.15%
  Population Mitotic Cells (%): 91.07% and 92.44%
  Population Normal (%): 100%
  Population Pyknosed Nuclei (%): 52.83% and 86.23%
  Total Cell Count: 318 and 138
[2]
  Population Apoptotic (%): 12.9% and 20.39%
  Population Fragmented Nuclei (%): 0.72% and 5.3%
  Population Healthy Nuclei (%): 43.73% and 16.67%
  Population Hoechst High Intensity Objects (%): 0%
  Population Mitotic Cells (%): 87.1% and 79.61%
  Population Normal (%): 100%
  Population Pyknosed Nuclei (%): 55.56% and 78.03%
  Population Tubulin-Different-Phenotype (%): 22.95% and 27.27%
  Total Cell Count: 279 and 132
[3]
  Population Apoptotic (%): 10.85% and 17.5%
  Population Fragmented Nuclei (%): 2.35% and 3.27%
  Population Hoechst High Intensity Objects (%): 0%
  Population Mitochondria Different-Phenotype (%): 20.12% and 10.71%
  Population Mitotic Cells (%): 89.15% and 82.5%
  Population Normal (%): 100%
  Population Pyknosed Nuclei (%): 27.56% and 78.43%
  Population Tubulin-Different-Phenotype (%): 23.17% and 10.71%
[4]
  Population Apoptotic (%): 25.69% and 29.36%
  Population Fragmented Nuclei (%): 1.85% and 4.23%
  Population Hoechst High Intensity Objects (%): 0.52% and 0%
  Population Mitochondria Different-Phenotype (%): 34.22% and 18.52%
  Population Mitotic Cells (%): 74.31% and 70.64%
  Population Normal (%): 99.48% and 100%
  Population Pyknosed Nuclei (%): 28.76% and 76.76%
  Population Tubulin-Different-Phenotype (%): 50.19% and 33.33%
  Total Cell Count: 381 and 142
[5]
  Population Apoptotic (%): 9.38% and 21.84%
  Population Fragmented Nuclei (%): 2.19% and 2.84%
  Population Healthy Nuclei (%): 86.12% and 47.73%
  Population Hoechst High Intensity Objects (%): 0% and 0.56%
  Population Mitochondria Different-Phenotype (%): 20.57% and 32.14%
  Population Mitotic Cells (%): 90.62% and 78.16%
  Population Normal (%): 100% and 99.44%
[6]
  Population Apoptotic (%): 22.83% and 17.39%
  Population Fragmented Nuclei (%): 1.92%
  Population Healthy Nuclei (%): 77.76% and 53.85%
  Population Hoechst High Intensity Objects (%): 0.32% and 0%
  Population Mitochondria Different-Phenotype (%): 45.27% and 57.14%
  Population Mitotic Cells (%): 77.17% and 82.61%
  Population Normal (%): 99.68% and 100%
  Population Pyknosed Nuclei (%): 20.32% and 44.23%

## CCOC(=O)c1cnn(-c2ccc(NC(=O)C(Cl)=C(Cl)Cl)cc2)c1C(F)(F)F
[1]
  Population Apoptotic (%): 11.04% and 11.54%
  Population Fragmented Nuclei (%): 2.46% and 4.48%
  Population Hoechst High Intensity Objects (%): 0.27% and 0%
  Population Membrane Permeable-Phenotype (%): 0.49% and 0%
  Population Mitochondria Different-Phenotype (%): 37.44% and 16.67%
  Population Mitotic Cells (%): 88.96% and 88.46%
  Population Normal (%): 99.73% and 100%
  Population Pyknosed Nuclei (%): 42.08% and 77.61%
  Total Cell Count: 367 and 134
[2]
  Population Apoptotic (%): 29.28% and 34.92%
  Population Fragmented Nuclei (%): 10.14% and 2.8%
  Population Healthy Nuclei (%): 26.57% and 9.09%
  Population Hoechst High Intensity Objects (%): 0.35% and 0%
  Population Membrane Permeable-Phenotype (%): 1.32% and 0%
  Population Mitochondria Different-Phenotype (%): 18.42% and 46.15%
  Population Mitotic Cells (%): 70.72% and 65.08%
  Population Normal (%): 99.65% and 100%
  Population Pyknosed Nuclei (%): 63.29% and 88.11%
  Total Cell Count: 287 and 143
[3]
  Population Apoptotic (%): 14.69% and 14.29%
  Population Fragmented Nuclei (%): 1.44% and 6.88%
  Population Healthy Nuclei (%): 72.84% and 31.87%
  Population Hoechst High Intensity Objects (%): 0.18% and 0%
  Population Membrane Permeable-Phenotype (%): 2.47% and 1.96%
  Population Mitochondria Different-Phenotype (%): 18.02% and 7.84%
  Population Mitotic Cells (%): 85.31% and 85.71%
  Population Normal (%): 99.82% and 100%
  Population Pyknosed Nuclei (%): 25.72% and 61.25%
[4]
  Population Apoptotic (%): 63.22% and 90.58%
  Population Fragmented Nuclei (%): 11.84% and 6.41%
  Population Healthy Nuclei (%): 12.77% and 5.13%
  Population Hoechst High Intensity Objects (%): 3.6% and 0%
  Population Membrane Permeable-Phenotype (%): 0%
  Population Mitochondria Different-Phenotype (%): 29.27% and 37.5%
  Population Normal (%): 96.4% and 100%
  Population Pyknosed Nuclei (%): 75.39% and 88.46%
  Population Tubulin-Different-Phenotype (%): 29.27% and 37.5%
  Total Cell Count: 333 and 156
[5]
  Population Fragmented Nuclei (%): 2.62% and 2.05%
  Population Healthy Nuclei (%): 85.68% and 49.74%
  Population Hoechst High Intensity Objects (%): 0.22% and 0%
  Population Membrane Permeable-Phenotype (%): 5.07% and 1.03%
  Population Mitochondria Different-Phenotype (%): 16.62% and 27.84%
  Population Mitotic Cells (%): 94.87% and 81.91%
  Population Normal (%): 99.78% and 100%
[6]
  Population Apoptotic (%): 53.58% and 95.86%
  Population Fragmented Nuclei (%): 14.99% and 9.58%
  Population Healthy Nuclei (%): 8.65% and 3.59%
  Population Hoechst High Intensity Objects (%): 1.42% and 0.6%
  Population Membrane Permeable-Phenotype (%): 0%
  Population Mitochondria Different-Phenotype (%): 43.33% and 100%
  Population Normal (%): 98.58% and 99.4%
  Population Pyknosed Nuclei (%): 76.37% and 86.83%
  Population Tubulin-Different-Phenotype (%): 23.33% and 66.67%
  Total Cell Count: 352 and 168
